How the values were obtained:
[1] = Binding affinity to hairpin double stranded DNA AT base pair in sodium cacodylate buffer at pH 6.8 assessed as triplex-forming ability measuring melting temperature after by UV melting experiment
How it was run: (§1)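 TFO and hairpin dsDNA target, each strand at 1.89 μM final, in 10 mM sodium cacodylate (pH 6.8) with 100 mM KCl and 50 mM MgCl₂. Annealed in boiling water, then cooled slowly to 5 °C. Melting was followed at 260 nm from 5 to 90 °C at 0.5 °C/min. Tm was taken by the two-point average method, mean of three independent runs.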

[2] = Binding affinity to hairpin double stranded DNA CG base pair in sodium cacodylate buffer at pH 6.8 assessed as triplex-forming ability measuring melting temperature after by UV melting experiment; how it was run: as §1
[3] = Binding affinity to hairpin double stranded DNA TA base pair in sodium cacodylate buffer at pH 6.8 assessed as triplex-forming ability measuring melting temperature after by UV melting experiment; how it was run: as §1
[4] = Binding affinity to hairpin double stranded DNA GC base pair in sodium cacodylate buffer at pH 6.8 assessed as triplex-forming ability measuring melting temperature after by UV melting experiment; how it was run: as §1

| Tm [1] [°C] | Tm [2] [°C] | Tm [3] [°C] | Tm [4] [°C] | Compound |
| --- | --- | --- | --- | --- |
| 19 | 22 | 19 | 19 | Cc1cn([C@H]2C[C@H](O[PH](OCCC#N)(OC[C@H]3O[C@@H](n4cc(C)c(=O)[nH]c4=O)C[C@@H]3O[PH](OCCC#N)(OC[C@H]3O[C@@H](n4cc(C)c(=O)[nH]c4=O)C[C@@H]3O[PH](OCCC#N)(OC[C@H]3O[C@@H](n4cc(C)c(=O)[nH]c4=O)C[C@@H]3O[PH](OCCC#N)(OC[C@H]3O[C@@H](n4cc(C)c(=O)[nH]c4=O)C[C@@H]3O[PH](OCCC#N)(OC(C)[C@H]3O[C@@H](n4ccc(N)nc4=O)C[C@@H]3O[PH](OCCC#N)(OC[C@H]3O[C@@H](n4cc(C)c(=O)[nH]c4=O)C[C@@H]3O[PH](OCCC#N)(OC[C@H]3O[C@@H](OCc4cn(-c5ccc(CO)cc5)nn4)C[C@@H]3OP(=O)(O)OC[C@H]3O[C@@H](n4cc(C)c(=O)[nH]c4=O)C[C@@H]3O[PH](OCCC#N)(OC(C)[C@H]3O[C@@H](n4ccc(N)nc4=O)C[C@@H]3O[PH](OCCC#N)(OC[C@H]3O[C@@H](n4cc(C)c(=O)[nH]c4=O)C[C@@H]3O[PH](OCCC#N)(OC(C)[C@H]3O[C@@H](n4ccc(N)nc4=O)C[C@@H]3O[PH](OCCC#N)(OC[C@H]3O[C@@H](n4cc(C)c(=O)[nH]c4=O)C[C@@H]3O[PH](OCCC#N)(OC(C)[C@H]3O[C@@H](n4ccc(N)nc4=O)C[C@@H]3O[PH](OCCC#N)(OC[C@H]3O[C@@H](n4cc(C)c(=O)[nH]c4=O)C[C@@H]3O)N(C(C)C)C(C)C)N(C(C)C)C(C)C)N(C(C)C)C(C)C)N(C(C)C)C(C)C)N(C(C)C)C(C)C)N(C(C)C)C(C)C)N(C(C)C)C(C)C)N(C(C)C)C(C)C)N(C(C)C)C(C)C)N(C(C)C)C(C)C)N(C(C)C)C(C)C)N(C(C)C)C(C)C)N(C(C)C)C(C)C)[C@@H](CO)O2)c(=O)[nH]c1=O (stereo partly specified) |
| 22 | 27 | 27 | 23 | Cc1cn([C@H]2C[C@H](O[PH](OCCC#N)(OC[C@H]3O[C@@H](n4cc(C)c(=O)[nH]c4=O)C[C@@H]3O[PH](OCCC#N)(OC[C@H]3O[C@@H](n4cc(C)c(=O)[nH]c4=O)C[C@@H]3O[PH](OCCC#N)(OC[C@H]3O[C@@H](n4cc(C)c(=O)[nH]c4=O)C[C@@H]3O[PH](OCCC#N)(OC[C@H]3O[C@@H](n4cc(C)c(=O)[nH]c4=O)C[C@@H]3O[PH](OCCC#N)(OC(C)[C@H]3O[C@@H](n4ccc(N)nc4=O)C[C@@H]3O[PH](OCCC#N)(OC[C@H]3O[C@@H](n4cc(C)c(=O)[nH]c4=O)C[C@@H]3O[PH](OCCC#N)(OC[C@H]3O[C@@H](CCc4cn(-c5cc(NC(N)=O)cc(NC(N)=O)c5)nn4)C[C@@H]3OP(=O)(O)OC[C@H]3O[C@@H](n4cc(C)c(=O)[nH]c4=O)C[C@@H]3O[PH](OCCC#N)(OC(C)[C@H]3O[C@@H](n4ccc(N)nc4=O)C[C@@H]3O[PH](OCCC#N)(OC[C@H]3O[C@@H](n4cc(C)c(=O)[nH]c4=O)C[C@@H]3O[PH](OCCC#N)(OC(C)[C@H]3O[C@@H](n4ccc(N)nc4=O)C[C@@H]3O[PH](OCCC#N)(OC[C@H]3O[C@@H](n4cc(C)c(=O)[nH]c4=O)C[C@@H]3O[PH](OCCC#N)(OC(C)[C@H]3O[C@@H](n4ccc(N)nc4=O)C[C@@H]3O[PH](OCCC#N)(OC[C@H]3O[C@@H](n4cc(C)c(=O)[nH]c4=O)C[C@@H]3O)N(C(C)C)C(C)C)N(C(C)C)C(C)C)N(C(C)C)C(C)C)N(C(C)C)C(C)C)N(C(C)C)C(C)C)N(C(C)C)C(C)C)N(C(C)C)C(C)C)N(C(C)C)C(C)C)N(C(C)C)C(C)C)N(C(C)C)C(C)C)N(C(C)C)C(C)C)N(C(C)C)C(C)C)N(C(C)C)C(C)C)[C@@H](CO)O2)c(=O)[nH]c1=O (stereo partly specified) |
| 20 | 22 | 20 | 22 | CC1=CN([C@H]2C[C@H](O[PH](OCCC#N)(OC(C)[C@H]3O[C@@H](n4ccc(N)nc4=O)C[C@@H]3O[PH](OCCC#N)(OC[C@H]3O[C@@H](n4cc(C)c(=O)[nH]c4=O)C[C@@H]3O[PH](OCCC#N)(OC(C)[C@H]3O[C@@H](n4ccc(N)nc4=O)C[C@@H]3O[PH](OCCC#N)(OC[C@H]3O[C@@H](n4cc(C)c(=O)[nH]c4=O)C[C@@H]3O)N(C(C)C)C(C)C)N(C(C)C)C(C)C)N(C(C)C)C(C)C)N(C(C)C)C(C)C)[C@@H](CO[PH](OCCC#N)(O[C@H]3C[C@H](n4ccc(N)nc4=O)O[C@@H]3C(C)O[PH](OCCC#N)(O[C@H]3C[C@H](n4cc(C)c(=O)[nH]c4=O)O[C@@H]3COP(=O)(O)O[C@H]3C[C@H](OCc4cn(-c5ccccc5)nn4)O[C@@H]3CO[PH](OCCC#N)(O[C@H]3C[C@H](n4cc(C)c(=O)[nH]c4=O)O[C@@H]3CO[PH](OCCC#N)(O[C@H]3C[C@H](n4ccc(N)nc4=O)O[C@@H]3C(C)O[PH](OCCC#N)(O[C@H]3C[C@H](n4cc(C)c(=O)[nH]c4=O)O[C@@H]3CO[PH](OCCC#N)(O[C@H]3C[C@H](n4cc(C)c(=O)[nH]c4=O)O[C@@H]3CO[PH](OCCC#N)(O[C@H]3C[C@H](n4cc(C)c(=O)[nH]c4=O)O[C@@H]3CO[PH](OCCC#N)(O[C@H]3C[C@H](n4cc(C)c(=O)[nH]c4=O)O[C@@H]3CO[PH](OCCC#N)(O[C@H]3C[C@H](n4cc(C)c(=O)[nH]c4=O)O[C@@H]3CO)N(C(C)C)C(C)C)N(C(C)C)C(C)C)N(C(C)C)C(C)C)N(C(C)C)C(C)C)N(C(C)C)C(C)C)N(C(C)C)C(C)C)N(C(C)C)C(C)C)N(C(C)C)C(C)C)N(C(C)C)C(C)C)O2)[C@@H](O)NC1=O (stereo partly specified) |
| 16 | 20 | 18 | 19 | Cc1cn([C@H]2C[C@H](O[PH](OCCC#N)(OC[C@H]3O[C@@H](n4cc(C)c(=O)[nH]c4=O)C[C@@H]3O[PH](OCCC#N)(OC[C@H]3O[C@@H](n4cc(C)c(=O)[nH]c4=O)C[C@@H]3O[PH](OCCC#N)(OC[C@H]3O[C@@H](n4cc(C)c(=O)[nH]c4=O)C[C@@H]3O[PH](OCCC#N)(OC[C@H]3O[C@@H](n4cc(C)c(=O)[nH]c4=O)C[C@@H]3O[PH](OCCC#N)(OC(C)[C@H]3O[C@@H](n4ccc(N)nc4=O)C[C@@H]3O[PH](OCCC#N)(OC[C@H]3O[C@@H](n4cc(C)c(=O)[nH]c4=O)C[C@@H]3O[PH](OCCC#N)(OC[C@H]3O[C@@H](CCc4cn(-c5ccccc5C(N)=O)nn4)C[C@@H]3OP(=O)(O)OC[C@H]3O[C@@H](n4cc(C)c(=O)[nH]c4=O)C[C@@H]3O[PH](OCCC#N)(OC(C)[C@H]3O[C@@H](n4ccc(N)nc4=O)C[C@@H]3O[PH](OCCC#N)(OC[C@H]3O[C@@H](n4cc(C)c(=O)[nH]c4=O)C[C@@H]3O[PH](OCCC#N)(OC(C)[C@H]3O[C@@H](n4ccc(N)nc4=O)C[C@@H]3O[PH](OCCC#N)(OC[C@H]3O[C@@H](n4cc(C)c(=O)[nH]c4=O)C[C@@H]3O[PH](OCCC#N)(OC(C)[C@H]3O[C@@H](n4ccc(N)nc4=O)C[C@@H]3O[PH](OCCC#N)(OC[C@H]3O[C@@H](n4cc(C)c(=O)[nH]c4=O)C[C@@H]3O)N(C(C)C)C(C)C)N(C(C)C)C(C)C)N(C(C)C)C(C)C)N(C(C)C)C(C)C)N(C(C)C)C(C)C)N(C(C)C)C(C)C)N(C(C)C)C(C)C)N(C(C)C)C(C)C)N(C(C)C)C(C)C)N(C(C)C)C(C)C)N(C(C)C)C(C)C)N(C(C)C)C(C)C)N(C(C)C)C(C)C)[C@@H](CO)O2)c(=O)[nH]c1=O (stereo partly specified) |

From ChEMBL document CHEMBL2413013, “Triplex-forming ability of oligonucleotides containing 1-aryl-1,2,3-triazole nucleobases linked via a two atom-length spacer” (Bioorg Med Chem, 2013)
